This is an account of results in ChEMBL document CHEMBL1641602, “Quinolones as HCV NS5B polymerase inhibitors” (Bioorg Med Chem Lett, 2011).

Data set [1] is described as follows: Cytotoxicity against human HuH7 cells. The format is cell-based, Huh-7.
Data set [2] is described as follows: Inhibition of Hepatitis C virus 1b BK NS5B Cdelta21 polymerase by scintillation proximity assay. More on the design: species or system Hepatitis C virus (isolate BK).
Data set [3] has as its system Hepatitis C virus. Briefly: Antiviral activity against HCV 1b infected in human HuH7 cells assessed as total viral RNA level after 48 hrs by RT-qPCR analysis. The format is functional, organism-based, Hepacivirus hominis, genotype 1b, Huh-7. A digest of the protocol: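 Huh7/Clone A genotype 1b replicon cells, seeded at 40,000 per well in growth medium without G418, incubated overnight at 37 °C, 5% CO2. Compounds serially diluted in DMSO (final 0.5%), seven concentrations in triplicate, 48 h at 37 °C. Total RNA extracted and replicon RNA quantified by TaqMan RT-qPCR, normalized to untreated cells (100%).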

Data set [4] relates to Hepatitis C virus. Briefly: Antiviral activity against HCV 1a infected in human HuH7 cells assessed as total viral RNA level after 48 hrs by RT-qPCR analysis. In kind it is functional, organism-based, Hepacivirus hominis. Particulars: subtype 1a, Huh-7, 48 h; call rule not given here.
The subject of data set [5] is RNA-directed RNA polymerase (Hepacivirus hominis), O39930 [P495L]. Briefly: Inhibition of HCV 1b BK NS5B polymerase NNI-1 allosteric site P495L mutant by scintillation proximity assay relative to wild-type. Particulars: Hepatitis C virus (isolate BK). In a few lines:
(§1)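 SPA polymerase assay at 22 °C: 50 nM genotype 1b BK NS5B (C-terminal 21-residue deletion), mutant and wild-type, preincubated with inhibitor in pH 7.5 Tris buffer with MgCl2, DTT, KCl, BSA and 5% DMSO. Started with [3H]UTP, 1 µM UTP, biotinylated oligo(rU12) and poly(rA); stopped at 120 min with streptavidin SPA beads, then CsCl, then counted. Fold-change in inhibition over wild-type.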

Data set [6] has as its system RNA-directed RNA polymerase (Hepacivirus hominis), O39930 [M423F]. Briefly: Inhibition of HCV 1b BK NS5B polymerase NNI-2 allosteric site M423F mutant by scintillation proximity assay relative to wild-type. The settings on record: Hepatitis C virus (isolate BK). A digest of the protocol:
as §1

Where [7] appears, read: Hepatitis C virus, genotype 1b, Huh-7, 48 h, read-out: EC50.

Sequence of RNA-directed RNA polymerase (Hepacivirus hominis), O39930 [P495L] (O39930 entry or part of it P495L): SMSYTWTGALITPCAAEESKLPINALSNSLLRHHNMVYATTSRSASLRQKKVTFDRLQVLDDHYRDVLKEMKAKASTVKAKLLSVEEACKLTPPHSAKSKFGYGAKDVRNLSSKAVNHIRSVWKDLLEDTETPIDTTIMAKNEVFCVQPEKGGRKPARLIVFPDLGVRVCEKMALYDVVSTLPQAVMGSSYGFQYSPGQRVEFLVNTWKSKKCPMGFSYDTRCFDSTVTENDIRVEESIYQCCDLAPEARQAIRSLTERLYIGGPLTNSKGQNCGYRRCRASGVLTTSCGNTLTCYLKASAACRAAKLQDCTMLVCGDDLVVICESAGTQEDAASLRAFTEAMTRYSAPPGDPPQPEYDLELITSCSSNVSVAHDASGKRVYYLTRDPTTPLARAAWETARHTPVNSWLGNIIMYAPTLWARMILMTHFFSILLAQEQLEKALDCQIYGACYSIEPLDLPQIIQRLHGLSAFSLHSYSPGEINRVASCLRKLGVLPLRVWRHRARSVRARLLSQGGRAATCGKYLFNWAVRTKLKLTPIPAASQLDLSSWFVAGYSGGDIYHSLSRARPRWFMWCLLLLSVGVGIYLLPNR
Sequence of RNA-directed RNA polymerase (Hepacivirus hominis), O39930 [M423F] (O39930 entry or part of it M423F): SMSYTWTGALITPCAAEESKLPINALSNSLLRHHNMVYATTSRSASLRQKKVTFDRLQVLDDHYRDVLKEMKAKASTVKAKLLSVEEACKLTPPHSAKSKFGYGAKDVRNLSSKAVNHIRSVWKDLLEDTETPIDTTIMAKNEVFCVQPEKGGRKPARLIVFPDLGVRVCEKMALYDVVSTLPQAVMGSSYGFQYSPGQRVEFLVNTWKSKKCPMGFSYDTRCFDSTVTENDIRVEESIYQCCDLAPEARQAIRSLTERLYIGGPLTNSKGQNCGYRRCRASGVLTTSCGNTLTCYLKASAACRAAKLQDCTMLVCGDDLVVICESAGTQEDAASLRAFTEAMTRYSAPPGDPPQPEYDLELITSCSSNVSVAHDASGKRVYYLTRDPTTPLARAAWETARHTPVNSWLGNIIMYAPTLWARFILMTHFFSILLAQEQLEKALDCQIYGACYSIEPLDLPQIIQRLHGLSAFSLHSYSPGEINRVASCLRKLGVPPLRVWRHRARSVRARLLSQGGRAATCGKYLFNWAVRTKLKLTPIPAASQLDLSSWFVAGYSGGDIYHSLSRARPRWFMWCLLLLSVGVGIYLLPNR

As to `CN1CCN(c2cc3c(cc2F)c(=O)c(NC(=O)Cc2ccc(Cl)cc2)cn3Cc2ccccc2)CC1`, in data set [1] (huh-7), the concentration for 50% growth inhibition (GI50) entry is “Not Active”. For the same molecule, half-maximal inhibition in data set [2] (IC50) was put at 2 µM. For the same molecule, the EC50 entry in data set [3] (huh-7) was “Not Active”.

In the case of `COc1cc2c(=O)c(C(=O)c3ccc(C)cc3)cn(CCc3ccccc3)c2cc1OC`, in data set [1] (huh-7), the GI50 result is recorded as “Not Active”. Besides, the midpoint of inhibition in data set [2], the IC50, lay at 110 µM. In data set [3] (huh-7), the EC50 entry is “Not Active”.

Regarding `COc1cc2c(=O)c(C(=O)c3ccc(C)cc3)cn(Cc3ccc(N)cc3)c2cc1OC`, the GI50 result in data set [1] (huh-7) is “Not Active”. The same molecule yielded an IC50 in data set [2] of 140 µM. For the same molecule, the EC50 entry in data set [3] (huh-7) is “Not Active”.

As to `CCOC(=O)c1cn(Cc2ccc(Cl)cc2)c2cc(OC)c(OC)cc2c1=O`, the GI50 in data set [1] (HuH7 cells, read-out: GI50) was above 15 µM. Also, the IC50 in data set [2] is 16 µM. Also, the EC50 in data set [3] (setting [7]) was above 15 µM.

In the case of `COc1cc2c(=O)c(C(=O)c3ccc(C)cc3)cn(Cc3ccc(C(C)(C)C)cc3)c2cc1OC`, the GI50 in data set [1] (HuH7 cells, read-out: GI50) is above 25 µM. The molecule further returned an IC50 in data set [2] of 0.68 µM. In data set [3] (setting [7]), the EC50 was found to be 9.5 µM.

`O=C(OCc1ccc(Cl)cc1)c1cn(Cc2ccc(Cl)cc2)c2cc(N3CCNCC3)c(F)cc2c1=O`: in data set [1] (HuH7 cells, read-out: GI50), the GI50 was 1.1 µM. Moreover, in data set [2], the IC50 stood at 0.01 µM. The half-maximal effective concentration (EC50) in data set [4] was 0.41 µM; in data set [3] (setting [7]) it was 0.12 µM.

Regarding `COc1cc2c(=O)c(C(=O)c3ccc(C)cc3)cn(CC3CC3)c2cc1OC`, in data set [1] (huh-7), the GI50 result is “Not Active”. In data set [2], the concentration for half-maximal inhibition (IC50) was found to be 120 µM. Further, the EC50 entry in data set [3] (huh-7) is listed as “Not Active”.

As to `COc1cc2c(=O)c(C(=O)c3ccc(C)cc3)cn(Cc3ccccc3)c2cc1OC`, in data set [1] (huh-7), the GI50 entry is “Not Active”. The molecule further came in with an IC50 in data set [2] of 170 µM. In addition, the concentration for a half-maximal effect (EC50) entry in data set [3] (huh-7) is “Not Active”.

For the molecule `COc1cc2c(=O)c(C(=O)c3ccc(C)cc3)cn(Cc3ccc(S(C)(=O)=O)cc3)c2cc1OC`, in data set [1] (HuH7 cells, read-out: GI50), the 50% growth inhibitory concentration (GI50) was above 50 µM. Moreover, in data set [2], the midpoint of inhibition, the IC50, lay at 0.5 µM. For the same molecule, in data set [3] (setting [7]), the EC50 turned out to be 25.3 µM.

As for `COc1cc2c(=O)c(S(=O)(=O)CCc3ccc(Cl)cc3)cn(Cc3ccccc3)c2cc1OC`, the GI50 entry in data set [1] (huh-7) is “Not Active”. In data set [2], this molecule registered an IC50 above 150 µM. In addition, the EC50 entry in data set [3] (huh-7) is listed as “Not Active”.

`O=C(NCc1ccc(Cl)cc1)c1cn(Cc2ccc(Cl)cc2)c2cc(N3CCOCC3)c(F)cc2c1=O`: the GI50 entry in data set [1] (huh-7) was “Not Active”. The 50% inhibitory concentration (IC50) in data set [2] worked out at 16 µM. Also, in data set [3] (huh-7), the concentration giving a half-maximal response (EC50) entry is given as “Not Active”.

Regarding `COc1cc2c(=O)c(C(=O)c3ccc(C)cc3)cn(Cc3ccc(Cl)cc3)c2cc1OC`, the GI50 in data set [1] (HuH7 cells, read-out: GI50) came to 15.5 µM. Further, 1.1 µM corresponded to half-maximal inhibition in data set [2] (IC50). The EC50 in data set [3] (setting [7]) turned out to be 11.7 µM.

Take `CN1CCN(c2cc3c(cc2F)c(=O)c(NC(=O)NCc2ccc(Cl)cc2)cn3Cc2ccc(Cl)cc2)CC1`: in data set [1] (huh-7), the 50% growth inhibitory concentration (GI50) entry is on record as “Not Active”. The molecule also showed an IC50 in data set [2] above 150 µM. Also, in data set [3] (huh-7), the concentration for a half-maximal effect (EC50) result is reported as “Not Active”.

For the molecule `COc1cc2c(=O)c(C(=O)c3ccc(C)cc3)cn(CCCc3ccccc3)c2cc1OC`, in data set [1] (huh-7), the 50% growth inhibitory concentration (GI50) result is “Not Active”. In data set [2], this molecule showed an IC50 of 2.2 µM. Further, in data set [3] (huh-7), the EC50 result was “Not Active”.

Consider `CN1CCN(c2cc3c(cc2F)c(=O)c(NC(=O)NCc2ccccc2)cn3Cc2ccccc2)CC1`, for which the concentration for 50% growth inhibition (GI50) result in data set [1] (huh-7) is given as “Not Active”. Further, 26 µM corresponded to half-maximal inhibition in data set [2] (IC50). Further, the EC50 entry in data set [3] (huh-7) was “Not Active”.

Consider `COc1cc2c(=O)c(C(=O)OCc3ccccc3C)cn(Cc3ccc(C(F)(F)F)cc3F)c2cc1OC`, for which, in data set [1] (HuH7 cells, read-out: GI50), the GI50 was determined as 31 µM. This molecule also registered an IC50 in data set [2] of 0.015 µM. The EC50 in data set [3] (setting [7]) worked out at 0.71 µM.

With `CN1CCN(c2cc3c(cc2F)c(=O)c(NC(=O)Cc2ccccc2)cn3Cc2ccc(Cl)cc2)CC1`, the GI50 entry in data set [1] (huh-7) was “Not Active”. Besides, the IC50 in data set [2] was 4.6 µM. The EC50 result in data set [3] (huh-7) is given as “Not Active”.

For the molecule `CN(Cc1ccc(Cl)cc1)C(=O)c1cn(Cc2ccc(Cl)cc2)c2cc(N3CCOCC3)c(F)cc2c1=O`, the GI50 result in data set [1] (huh-7) is “Not Active”. Further, it took 330 µM to reach half-maximal inhibition in data set [2] (IC50). The EC50 entry in data set [3] (huh-7) is recorded as “Not Active”.

On to `COc1cc2c(=O)c(C(=O)c3ccc(C)cc3)cn(Cc3ccc(C(C)C)cc3)c2cc1OC`, for which the GI50 in data set [1] (HuH7 cells, read-out: GI50) was 15.5 µM. For the same molecule, the fold change (FC) was 1 in data set [5] and above 200 in data set [6]. The molecule also returned an IC50 in data set [2] of 1.15 µM. Besides, the EC50 in data set [3] (setting [7]) is 11.7 µM.

Turning to `COc1cc2c(=O)c(C(=O)c3ccc(C)cc3)cn(Cc3ccc(C(F)(F)F)cc3F)c2cc1OC`, the GI50 in data set [1] (HuH7 cells, read-out: GI50) is above 25 µM. This molecule yielded an IC50 in data set [2] of 0.41 µM. Also, the EC50 in data set [3] (setting [7]) is above 12 µM.

For the molecule `COc1cc2c(=O)c(COCc3ccc(Cl)cc3)cn(Cc3ccccc3)c2cc1OC`, the GI50 result in data set [1] (huh-7) is “Not Active”. For the same molecule, inhibition in data set [2] was half-maximal at 100 µM (IC50). The EC50 result in data set [3] (huh-7) is recorded as “Not Active”.

`COc1cc2c(=O)c(C(=O)c3ccc(C)cc3)cn(CC3CCCCC3)c2cc1OC`: the GI50 in data set [1] (HuH7 cells, read-out: GI50) amounted to 22 µM. The molecule also yielded an IC50 in data set [2] of 9 µM. Also, the EC50 in data set [3] (setting [7]) came out at 38 µM.

Consider `COc1cc2c(=O)c(C(=O)c3ccc(C)cc3)cn(Cc3ccc(Cl)c(Cl)c3)c2cc1OC`, for which the GI50 entry in data set [1] (huh-7) is listed as “Not Active”. Also, the IC50 in data set [2] was 1.1 µM. For the same molecule, the EC50 entry in data set [3] (huh-7) is reported as “Not Active”.

`COc1cc2c(=O)c(C(=O)OCc3ccc(Cl)cc3)cn(Cc3ccc(Cl)cc3)c2cc1OC`: the GI50 in data set [1] (HuH7 cells, read-out: GI50) was determined as 28.3 µM. The molecule also came in with an IC50 in data set [2] of 0.02 µM. In data set [3] (setting [7]), the EC50 worked out at 1.2 µM.

Turning to `O=C(OCc1ccc(Cl)cc1)c1cn(Cc2ccc(Cl)cc2)c2cc(N3CCOCC3)c(F)cc2c1=O`, the GI50 in data set [1] (HuH7 cells, read-out: GI50) was above 12 µM. The IC50 in data set [2] was determined as 0.02 µM. The EC50 in data set [3] (setting [7]) is 1.7 µM.

For the molecule `COc1cc2c(=O)c(C(=O)OCc3ccc(C)cc3)cn(Cc3ccc(C(F)(F)F)cc3F)c2cc1OC`, the GI50 in data set [1] (HuH7 cells, read-out: GI50) is 20 µM. Moreover, the IC50 in data set [2] came out at 0.008 µM. In data set [3] (setting [7]), the EC50 was found to be 0.23 µM.

For `COc1cc2c(=O)c(C(=O)OCc3cccc(C)c3)cn(Cc3ccc(C(F)(F)F)cc3F)c2cc1OC`, the GI50 in data set [1] (HuH7 cells, read-out: GI50) came to 7.3 µM. In data set [2], this molecule gave an IC50 of 0.06 µM. Besides, in data set [3] (setting [7]), the 50% effective concentration (EC50) turned out to be 1.2 µM.

With `COc1cc2c(=O)c(C(=O)c3ccc(C)cc3)cn(Cc3ccc(S(N)(=O)=O)cc3)c2cc1OC`, the GI50 in data set [1] (HuH7 cells, read-out: GI50) is above 25 µM. Also, the concentration for half-maximal inhibition (IC50) in data set [2] was determined as 0.85 µM. Further, the EC50 in data set [3] (setting [7]) was above 50 µM.
